# Screening results deposited in PubChem by Broad Institute.
# HIV Env fusion – HIV envelope-mediated fusion inhibition | HeLa-JRFL Env/CEM21 cell fusion, luciferase | actives 1.1% (n = 360,000) | inhibition, % at 12.3 µM | AID 651610;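 active = mean replicate inhibition score of at least 50 and every replicate individually at or above 50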;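 also: 0% = plate neutral controls and 100% = maraviroc near 300 nM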
# Cneo AK release – causes C. neoformans cell lysis; adenylate kinase release luminescence, 4 h; normalised: neutral wells 0, clomiphene wells 100; lysis activity, % at 15 µM; actives 0.2% (n = 360,000); AID 651654;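 active = mean lysis activity across replicates of at least 80%, whatever share of replicates individually reach that level; inactive = mean lysis activity below 80%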
#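 Material: C. neoformans cells | Amount: Yeast cell density of 5 × 10^6 cells/mL | Medium: Fresh YPD growth medium | Dosing: Single dose | Times: Static 4 h at 37 °C with compound, 1 h detection | Detection: AK luminescence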
# ERAP1 HTS inh – ERAP1 (human) enzyme inhibition | Q9NZ08 | inhibition, % at 10.7 µM | actives 0.15% (n = 340,000) | recombinant ERAP1, Leu-AMC fluorescence, 60 min | AID 652197;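 active = mean replicate inhibition of at least 30%, or all replicates individually reaching that 30% level; inactive = mean below 30% and not every replicate reaching it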;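 also: 0% = neutral control wells and 100% = L-leucinethiol positive control wells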
# Wnt bcat act – activators of Wnt/beta-catenin signaling | activation, % at 9.35 µM | actives 1.2% (n = 300,000) | Wnt/beta-catenin reporter cell assay, activator, plate reader | AID 743398; in the data active = activation above about 30%, passing the limit was not always enough;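 also: 0% = neutral control wells and 100% = positive control wells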
# esBAF inh – blocks esBAF chromatin remodeling in mouse ES cells | Bmi1-luciferase knock-in reporter, 24 h; 100% = twice the neutral-well signal | reporter increase, % at 12.5 µM | actives 2% (n = 350,000) | AID 602393; in the data active = activation above about 40%;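 also: 0% = median of the plate's neutral control wells and 100% = double that signal; a rise in the Bmi1 reporter signal indicates esBAF inhibition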
# MITF act – activators of MITF-driven TRPM1 promoter activity in SK-MEL-5 cells; SK-MEL-5 TRPM1-promoter luciferase, 24 h; % of positive control, neutral wells = 0; activation, % at 12.5 µM; actives 0.75% (n = 300,000);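 active = mean activation of at least 80% with every replicate also reaching 80%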;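 also: 0% = neutral control wells and 100% = parthenolide positive control wells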
# The depositor's hits bear a star; x = no result given; ! = repeats disagree; [ ] = another dose, or the depositor's remark. Shown are actives, neighbours in structure and some others; about 3.5% of the full set was active somewhere.
SMILES,HIV Env fusion,Cneo AK release,ERAP1 HTS inh,Wnt bcat act,esBAF inh,MITF act
CCN(CC)C(=O)c1ccc(NC(=O)c2cccc(C(F)(F)F)c2)cc1,2,-2,3,-3,14,13
O=C(O)[C@@H]1[C@@H](CO)[C@@H]2Cn3c(cccc3=O)[C@H]1N2C(=O)c1ccccc1,x,50,1,x,0,x
CCCNC(=O)N1[C@@H]2Cn3c(ccc(-c4ccccc4OC)c3=O)[C@H]1[C@@H](C(=O)OC)[C@@H]2CO,x,52,-2,x,5,x
C[C@]12CCC3=C4CCC(=O)C=C4CC[C@H]3C1CC[C@@H]2O (stereo partly drawn),56*,0,2,-2,0,-18
CNc1ccc2oc(C[C@H]3O[C@@]4(CC[C@H]3C)O[C@H]([C@H](C)C(=O)c3ccc[nH]3)[C@H](C)C[C@H]4C)nc2c1C(=O)O,90*,-2,2,-22,-59,-101
COCCNC(=O)c1c(N)n(CCC(C)C)c2nc3ccccc3nc12,59*,2,x,x,x,-10
O=C1CNC[C@H]2[C@H](c3ccc(Br)cc3)[C@@H](CO)N12,x,x,-3,x,x,x
Cc1ccccc1-c1ccc([C@H]2[C@@H](CO)N3CCCCN(C(=O)Cc4ccccn4)C[C@@H]23)cc1,x,1,2,x,x,x
COC(=O)[C@H]1[C@H](CO)[C@H]2Cn3c(ccc(-c4ccccc4F)c3=O)[C@@H]1N2Cc1ccncc1,x,1,-2,x,12,x
O=C(Cc1ccncc1)N1CCCCN2[C@@H](CO)[C@@H](c3ccc(C#CC4(O)CCCC4)cc3)[C@@H]2C1,x,-3,2,x,x,x
COc1ccc(CC2C(=O)NC(C)C(=O)N(C)C3C(=O)N(C)C(Cc4ccc(O)c(c4)Oc4ccc(cc4)C3O)C(=O)NC(C)C(=O)NC(C)C(=O)N2C)cc1 (stereo not drawn),70*,x,-1,-10,x,x
COC(=O)[C@H]1N[C@H]2c3ccc(C4=CCCC4)c(=O)n3C[C@H]2[C@@H]1CO,x,-3,1,x,-3,x
Cn1cc(C(=O)OCC(=O)N2CCCCC2)c2ccccc21,-5,-3,-1,50*,28,9
COc1ccc(CCN(C)Cc2ccc(F)cc2F)cc1OC,-3,-1,x,34*,3,3
C[N+]1(C)CCc2cc3c(cc2[C@H]1[C@@H]1OC(=O)c2c1ccc1c2OCO1)OCO3,19,2,53*!,-2,-1,-11
C=C1C(=O)O[C@@H]2C[C@@H](C)[C@@H]3C=CC(=O)[C@@]3(C)[C@@H](OC(=O)CC(=O)O[C@H]3[C@@H]4C(=C)C(=O)O[C@@H]4C[C@@H](C)[C@@H]4C=CC(=O)[C@]43C)[C@H]12,109*,-1,-1,-20,-87,-98
COc1cccc(CNC(=O)CCC(=O)N2C[C@H]3C[C@H](C2)c2cccc(=O)n2C3)c1OC,x,-3,-3,1,1,5
COC(=O)[C@H]1[C@H](CO)[C@H]2Cn3c(cccc3=O)[C@@H]1N2CCc1ccccc1,-8[16.7 µM],-2,0,x,-1,x
COC(=O)[C@@H]1[C@@H](CO)[C@@H]2Cn3c(cccc3=O)[C@H]1N2Cc1nccs1,-7[16.7 µM],-4,-1,x,8,x
O=C1CNC[C@H]2[C@H](c3ccc(Br)cc3)[C@H](CO)N12,x,x,-4,x,x,x
Cc1cc(S(=O)(=O)NC(C)C)ccc1OCC(=O)N1CCN(Cc2ccc3c(c2)OCO3)CC1,x,-2,x,x,-1,-12
COC(=O)[C@@H]1[C@@H](CO)[C@@H]2Cn3c(ccc(C4=CCCCC4)c3=O)[C@H]1N2C(=O)NC(C)C,x,0,4,x,3,x
COc1ccc(-c2ccc3n(c2=O)C[C@H]2[C@H](CO)[C@@H](C(=O)O)[C@@H]3N2C(=O)c2ccccc2F)cc1,6[16.7 µM],0,-1,x,1,x
COC1C(O)C(C)OC(OC2CCC3(C)C(CCC4C3C(O)CC3(C)C(C5=CC(=O)OC5)CCC43O)C2)C1O (stereo not drawn),86*,x,0,-26,x,x
N#Cc1cccc(-c2ccc([C@@H]3[C@@H](CO)N4CCCCN(C(=O)Cc5ccccc5)C[C@@H]34)cc2)c1,x,1,-3,x,x,x
CCN(CCCl)c1cc(CN(C)C)cc(NC(=O)c2ccc(C(=O)Nc3cc(CN(C)C)cc(N(CC)CCCl)c3)cc2)c1,89*,x,49*,-11,-85,-98
c1ccc(CNC2CCCCCCC2)cc1 (tested in a mixture with another compound),-9,x,5,3,x,14
CCC(=NCc1ccc(F)cc1)c1c(O)n(C)c(=O)n(C)c1=O,80*,0,x,x,-28,x
